Reference: publication PMC8530978 (Bioorganic chemistry, 2021)

Tests used:
[1] = test system: NCI sixty human tumor cell line panel; assay: NCI sixty human tumor cell line panel, single dose 10 μM; type: cell-based; details: Homo sapiens; for activity at 10 µM: read-out: Mean % growth at 10 μM
HCT 116 cells = assay: MTS reduction assay, antiproliferative activity on HCT 116; type: cell-based; details: Homo sapiens, HCT-116, 96 h
How it was run: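 HCT116 cells grown in McCoy's 5A with 10% FBS (37 °C, 5% CO2), seeded at 3 × 10^3/well in triplicate and left to adhere overnight. Exposed to test compound at 0.01–100 μM, or DMSO, for 96 h. MTS reagent added for 2 h at 37 °C; absorbance read at 490 nm. Curves of log(concentration) vs response fitted with a variable Hill slope.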

HDAC1 = HDAC1 (Homo sapiens, UniProt Q13547); assay: HDAC-Glo inhibitor testing with recombinant HDAC1; type: biochemical
HDAC1, sequence (Q13547 whole entry): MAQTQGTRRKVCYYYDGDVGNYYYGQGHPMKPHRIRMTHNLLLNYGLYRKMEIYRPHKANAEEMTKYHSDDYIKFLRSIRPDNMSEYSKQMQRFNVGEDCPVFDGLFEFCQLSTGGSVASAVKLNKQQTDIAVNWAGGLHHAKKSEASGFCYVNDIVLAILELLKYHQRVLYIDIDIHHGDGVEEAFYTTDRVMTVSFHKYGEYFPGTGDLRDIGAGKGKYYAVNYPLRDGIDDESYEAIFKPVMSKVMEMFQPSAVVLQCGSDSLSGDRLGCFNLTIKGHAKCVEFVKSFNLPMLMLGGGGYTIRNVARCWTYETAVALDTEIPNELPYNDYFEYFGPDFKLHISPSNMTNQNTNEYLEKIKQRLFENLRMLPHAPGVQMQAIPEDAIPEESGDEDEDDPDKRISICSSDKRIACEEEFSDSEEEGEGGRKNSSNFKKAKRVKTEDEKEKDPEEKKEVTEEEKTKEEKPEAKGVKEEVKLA

HDAC2 = HDAC2 (Homo sapiens, UniProt Q92769); assay: HDAC-Glo inhibitor testing with recombinant HDAC2; type: biochemical
HDAC2, sequence (Q92769 whole entry): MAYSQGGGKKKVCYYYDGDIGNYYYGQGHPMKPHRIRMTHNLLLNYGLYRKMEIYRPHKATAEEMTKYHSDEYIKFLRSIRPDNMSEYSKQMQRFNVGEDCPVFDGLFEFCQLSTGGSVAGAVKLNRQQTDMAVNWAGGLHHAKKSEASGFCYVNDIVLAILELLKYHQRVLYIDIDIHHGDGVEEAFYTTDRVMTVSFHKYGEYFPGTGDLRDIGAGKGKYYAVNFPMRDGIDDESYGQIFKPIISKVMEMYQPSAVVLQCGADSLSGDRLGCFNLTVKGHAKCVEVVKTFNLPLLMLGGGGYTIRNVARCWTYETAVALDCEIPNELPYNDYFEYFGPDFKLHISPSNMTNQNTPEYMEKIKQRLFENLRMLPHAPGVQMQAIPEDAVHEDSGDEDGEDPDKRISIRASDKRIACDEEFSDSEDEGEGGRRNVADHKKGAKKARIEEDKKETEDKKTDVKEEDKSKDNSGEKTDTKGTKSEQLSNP

HDAC6 = target: T1, HDAC6 (Homo sapiens, UniProt Q9UBN7); assay: HDAC-Glo inhibitor testing with recombinant HDAC6; type: biochemical
T1 sequence (Q9UBN7 1-1215): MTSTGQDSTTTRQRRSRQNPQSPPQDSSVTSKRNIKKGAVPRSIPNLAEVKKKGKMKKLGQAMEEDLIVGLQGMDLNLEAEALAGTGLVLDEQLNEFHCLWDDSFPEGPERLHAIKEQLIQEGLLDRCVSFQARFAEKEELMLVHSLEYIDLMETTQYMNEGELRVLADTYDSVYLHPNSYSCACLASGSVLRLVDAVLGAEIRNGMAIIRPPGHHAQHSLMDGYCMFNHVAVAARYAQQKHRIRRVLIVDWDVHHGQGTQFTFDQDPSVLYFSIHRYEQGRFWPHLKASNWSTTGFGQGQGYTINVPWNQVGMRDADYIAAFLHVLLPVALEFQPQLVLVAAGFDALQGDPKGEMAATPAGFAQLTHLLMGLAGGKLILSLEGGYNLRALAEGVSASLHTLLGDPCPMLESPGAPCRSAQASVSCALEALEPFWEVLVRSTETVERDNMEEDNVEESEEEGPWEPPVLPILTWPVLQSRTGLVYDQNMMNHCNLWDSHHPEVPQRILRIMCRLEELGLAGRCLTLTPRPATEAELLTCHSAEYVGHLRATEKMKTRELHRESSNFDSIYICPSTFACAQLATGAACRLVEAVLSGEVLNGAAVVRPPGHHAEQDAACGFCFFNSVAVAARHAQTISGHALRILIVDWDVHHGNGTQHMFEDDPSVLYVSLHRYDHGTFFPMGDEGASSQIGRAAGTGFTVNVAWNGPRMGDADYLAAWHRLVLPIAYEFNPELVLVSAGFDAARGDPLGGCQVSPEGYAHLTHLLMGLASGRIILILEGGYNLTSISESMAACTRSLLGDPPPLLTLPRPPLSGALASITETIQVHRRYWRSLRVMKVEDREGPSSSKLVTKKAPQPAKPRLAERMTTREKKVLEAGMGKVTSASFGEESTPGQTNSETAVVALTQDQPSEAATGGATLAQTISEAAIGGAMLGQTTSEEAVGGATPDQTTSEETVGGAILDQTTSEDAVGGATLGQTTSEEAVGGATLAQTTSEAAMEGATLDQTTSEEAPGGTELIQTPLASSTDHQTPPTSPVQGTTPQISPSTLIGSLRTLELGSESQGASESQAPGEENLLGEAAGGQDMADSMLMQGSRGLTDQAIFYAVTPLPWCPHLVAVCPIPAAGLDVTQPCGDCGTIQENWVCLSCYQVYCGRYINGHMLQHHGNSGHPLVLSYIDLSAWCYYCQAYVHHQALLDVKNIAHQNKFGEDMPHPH

[2] = test system: purified HDAC isoforms (HDAC1, 2, 3, 8 and HDAC6); assay: Single concentration; type: biochemical; details: 100 μM, HDAC1, 2, 3, 8 and 6
How it was run: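 Recombinant HDAC1, 2, 3, 6 or 8 (1 μL of enzyme stock at 3, 1, 30, 35 or 70 ng/μL respectively) in HDAC-Glo buffer, incubated 3 h at room temperature with test compound in DMSO. HDAC-Glo reagent then added; luminescence read every 3 min for 30 min. Peak signal corrected against a no-enzyme background and divided by the no-inhibitor signal to give % activity remaining.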

[3] = test system: acetylation of SMC3 in HeLaM cells; assay: Western blot of SMC3 acetylation in HeLaM cells; type: cell-based; details: overnight treatment
How it was run: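 Acetylated SMC3 detected by immunoblot with an anti-acetyl-SMC3 antibody, HRP-conjugated secondary antibody and enhanced chemiluminescence, imaged on film.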

HeLaM cells = assay: Flow cytometry cell cycle analysis; type: cell-based; details: for cells in G2/M: 48 hours, subG1 excluded (DMSO 10%); for subG1 population: 72 hr post treatment (DMSO 14%)
How it was run: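 5 × 10^5 HeLaM cells plated, treated next day with test compound or DMSO for 24, 48 or 72 h. All cells (floating and attached) collected and fixed in 70% ethanol (final). […] 10 μg/ml, 30 min, 37 °C, then propidium iodide in PBS + 2% FBS. SubG1 gated; subG1 excluded before modeling live-cell cycle distribution.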

NCI 60 cancer cell lines = assay: NCI dose response assay; type: cell-based, human
[4] = test system: histone H3 acetylation and tubulin acetylation in HCT116 cells; assay: Western blot of histone H3 and tubulin acetylation in HCT116 cells; type: cell-based, human; details: HCT116, 24 h, IPEs up to highest concentration 25 μM
How it was run: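 HCT116 cells (2 × 10^6 per T-25 flask) adhered overnight, then given test compound at 1, 10 or 25 μM, or DMSO, for 24 h. Lysed in RIPA; protein measured by BCA. Acetyl-histone H3 and acetyl-tubulin immunoblotted, detected with fluorescent secondary antibodies on an Odyssey scanner.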

[5] = test system: mitotic spindle of HeLaM cells; type: cell-based; details: compound 10 μM + MG132 + ZM447439 (DMSO+MG132+ZM447439 3%)
HDAC3 = HDAC3 (Homo sapiens, UniProt O15379); assay: HDAC-Glo inhibitor testing with recombinant HDAC3; type: biochemical
HDAC3, sequence (O15379 whole entry): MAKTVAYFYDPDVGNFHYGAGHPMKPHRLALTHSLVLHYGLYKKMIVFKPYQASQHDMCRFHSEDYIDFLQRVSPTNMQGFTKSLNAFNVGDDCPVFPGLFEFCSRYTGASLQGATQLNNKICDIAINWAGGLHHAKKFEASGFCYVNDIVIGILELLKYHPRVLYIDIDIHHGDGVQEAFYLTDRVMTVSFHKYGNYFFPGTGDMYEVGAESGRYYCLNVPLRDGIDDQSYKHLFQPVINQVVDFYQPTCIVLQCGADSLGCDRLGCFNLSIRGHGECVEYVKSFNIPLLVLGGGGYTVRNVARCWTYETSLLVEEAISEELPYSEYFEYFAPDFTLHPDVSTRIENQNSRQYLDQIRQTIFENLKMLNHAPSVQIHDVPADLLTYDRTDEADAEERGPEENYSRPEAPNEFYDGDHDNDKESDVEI
HDAC3, sequence (Q9Y618 395-489 partner limits assumed): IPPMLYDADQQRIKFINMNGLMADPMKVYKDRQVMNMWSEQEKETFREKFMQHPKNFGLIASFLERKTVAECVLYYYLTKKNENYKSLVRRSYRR

HDAC8 = target: T2, HDAC8 (Homo sapiens, UniProt Q9BY41); assay: HDAC-Glo inhibitor testing with recombinant HDAC8; type: biochemical; details: for remaining activity at 100 µM: read-out: HDAC8 activity remaining
T2 sequence (Q9BY41 1-377): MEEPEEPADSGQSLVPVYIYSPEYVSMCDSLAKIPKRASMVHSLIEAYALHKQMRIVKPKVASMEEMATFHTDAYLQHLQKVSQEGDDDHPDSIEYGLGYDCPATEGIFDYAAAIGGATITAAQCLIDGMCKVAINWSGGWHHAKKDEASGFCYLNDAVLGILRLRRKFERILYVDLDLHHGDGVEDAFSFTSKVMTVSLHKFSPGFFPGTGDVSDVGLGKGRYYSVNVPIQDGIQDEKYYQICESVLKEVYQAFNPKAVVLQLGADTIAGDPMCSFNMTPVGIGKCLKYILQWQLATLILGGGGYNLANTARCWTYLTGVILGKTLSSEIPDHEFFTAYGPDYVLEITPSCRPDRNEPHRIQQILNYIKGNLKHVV

[6] = target: tubulin heterodimers, purified from porcine brain (Sus scrofa, UniProt P02554); assay: Turbidity-based tubulin polymerization assay; type: biochemical; details: 10 μM compound, 37 °C, exponential phase (DMSO 10 mOD/min)
tubulin heterodimers, purified from porcine brain, sequence (P02554 whole entry): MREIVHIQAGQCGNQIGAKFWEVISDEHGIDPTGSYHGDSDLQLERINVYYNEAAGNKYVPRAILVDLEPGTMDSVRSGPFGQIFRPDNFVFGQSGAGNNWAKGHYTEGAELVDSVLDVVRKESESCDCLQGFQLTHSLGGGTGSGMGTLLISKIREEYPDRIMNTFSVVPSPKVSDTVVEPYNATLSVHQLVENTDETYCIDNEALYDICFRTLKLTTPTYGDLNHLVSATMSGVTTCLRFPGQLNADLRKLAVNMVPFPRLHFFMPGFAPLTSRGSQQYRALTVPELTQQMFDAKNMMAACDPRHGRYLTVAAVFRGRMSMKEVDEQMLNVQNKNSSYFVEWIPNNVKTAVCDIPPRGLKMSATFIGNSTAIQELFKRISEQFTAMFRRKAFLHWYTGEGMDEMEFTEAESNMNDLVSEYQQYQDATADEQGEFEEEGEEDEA
tubulin heterodimers, purified from porcine brain, sequence (P02550 whole entry partner): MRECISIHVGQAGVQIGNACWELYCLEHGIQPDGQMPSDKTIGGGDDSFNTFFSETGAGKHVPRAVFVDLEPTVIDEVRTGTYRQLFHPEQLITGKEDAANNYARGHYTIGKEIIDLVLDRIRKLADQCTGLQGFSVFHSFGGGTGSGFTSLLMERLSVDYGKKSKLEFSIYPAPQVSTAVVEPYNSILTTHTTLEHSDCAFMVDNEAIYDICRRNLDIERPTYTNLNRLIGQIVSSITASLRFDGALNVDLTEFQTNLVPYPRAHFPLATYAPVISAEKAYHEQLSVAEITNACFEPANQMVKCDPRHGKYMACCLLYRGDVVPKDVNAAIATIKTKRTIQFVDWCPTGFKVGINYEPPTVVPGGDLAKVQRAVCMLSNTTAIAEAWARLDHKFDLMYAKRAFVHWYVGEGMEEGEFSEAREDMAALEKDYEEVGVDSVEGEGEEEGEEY

| GI50 (HCT 116 cells) | IC50 (HDAC1) | IC50 (HDAC2) | IC50 (HDAC6) | IC50 (HDAC3) | IC50 (HDAC8) | remaining activity at 100 µM (HDAC8) | Structure (SMILES) | activity at 10 µM [1] | global histone H3 acetylation and tubulin acetylation [4] | other results |
| --- | --- | --- | --- | --- | --- | --- | --- | --- | --- | --- |
| 6.85 µM |  |  |  |  |  |  | Cc1ccc(NC(=O)Cc2ccc(/C=C/C(=O)c3ncc[nH]3)cc2)cc1 [IPE-3, (E)-2-(4-(3-(1H-Imidazol-2-yl)-3-oxoprop-1-en-1-yl)phenyl)-N-(p-tolyl)acetamide] | 41.3% |  |  |
| 5.14 µM | > 100 µM | > 100 µM | > 100 µM |  |  |  | O=C(Cc1ccc(/C=C/C(=O)c2ncc[nH]2)cc1)Nc1ccc(Cl)cc1 [IPE-8, (E)-2-(-4(3-(1H-imidazol-2-yl)-3-oxoprop-1-en-1-yl)phenyl)-N-(4-chlorophenyl)acetamide] | 21.1% |  | activity remaining, each HDAC isoform [2]: 20–80%; SMC3 acetylation [3]: no effect on SMC3 acetylation; cells in G2/M (HeLaM cells): 33%; subG1 population (HeLaM cells): 59% |
|  |  |  |  |  |  |  | O=C(Cc1ccc(/C=C/C(=O)c2ncc[nH]2)cc1)Nc1ccc(Br)cc1 [IPE-9, (E)-2-(-4(3-(1H-imidazol-2-yl)-3-oxoprop-1-en-1-yl)phenyl)-N-(4-bromophenyl)acetamide] | 17.9% |  | GI50, all but two of the cell lines each in the leukemia and colon cancer panels (NCI 60 cancer cell lines): sub-micromolar |
| 5.91 µM |  |  |  |  |  |  | Cn1ccnc1C(=O)/C=C/c1ccc(CC(=O)Nc2ccccc2)cc1 [IPE-16, (E)-2-(4-(3-(1-Methyl-1H-imidazol-2-yl)-3-oxoprop-1-en-1-yl)phenyl)-N-phenylacetamide] | 15.9% | no increase in global histone acetylation or tubulin acetylation | spindle collapse [5]: phenotype was reproduced |
| 6.56 µM |  |  |  |  |  |  | Cn1ccnc1C(=O)/C=C/c1ccc(CC(=O)Nc2ccc(F)cc2)cc1 [IPE-19, (E)-N-(4-Fluorophenyl)-2-(4-(3-(1-methyl-1H-imidazol-2-yl)-3-oxoprop-1-en-1-yl)phenyl)acetamide] | 33.1% | no increase in global histone acetylation or tubulin acetylation |  |
|  | > 200 µM | > 200 µM | > 200 µM | > 200 µM | 3 ± 0.2 µM | 20 to 60% | Cn1ccnc1C(=O)/C=C/c1ccc(CC(=O)Nc2ccc(S(F)(F)(F)(F)F)cc2)cc1 [IPE-22, (E)-2-(4-(3-(1-Methyl-1H-imidazol-2-yl)-3-oxoprop-1-en-1-yl)phenyl)-N-(4-(pentafluoro-λ^6-sulfanyl)phenyl)acetamide] | -18.8% |  | inhibition at 10 µM ([1]; read-out: growth inhibition at 10 μM): 100%; fold selectivity for HDAC8 compared to the other isoforms (HDAC8; from IC50 values, other isoforms >200 μM): ≥ 67 fold; GI50, all leukemia cell lines (NCI 60 cancer cell lines): upper nanomolar; spindle collapse [5]: phenotype was reproduced |
|  | > 200 µM | > 200 µM | > 200 µM | > 200 µM | 13 ± 1 µM | 20 to 60% | Cn1ccnc1C(=O)/C=C/c1ccc(CC(=O)Nc2cc(F)c(F)c(F)c2)cc1 [IPE-24, (E)-2-(4-(3-(1-methyl-1H-imidazol-2-yl)-3-oxoprop-1-en-1-yl)phenyl)-N-(3,4,5-trifluorophenyl)acetamide] | 22.7% |  | GI50, all leukemia cell lines (NCI 60 cancer cell lines): upper nanomolar |
|  | 12 ± 1 µM | 8.9 ± 0.6 µM | 8.6 ± 4.9 µM | 16 ± 1 µM | 9 ± 0.5 µM |  | Cn1ccnc1C(=O)/C=C/c1ccc(CC(=O)Nc2c(F)c(F)c(F)c(F)c2F)cc1 [IPE-25, (E)-2-(4-(3-(1-methyl-1H-imidazol-2-yl)-3-oxoprop-1-en-1-yl)phenyl)-N-(perfluorophenyl)acetamide] | 61.4% |  |  |
|  | > 200 µM | > 100 µM | > 100 µM | > 200 µM | 15 ± 1 µM | 20 to 60% | Cn1ccnc1C(=O)/C=C/c1ccc(CC(=O)Nc2cc(C(F)(F)F)cc(C(F)(F)F)c2)cc1 [IPE-26, (E)-N-(3,5-bis(trifluoromethyl)phenyl)-2-(4-(3-(1-methyl-1H-imidazol-2-yl)-3-oxoprop-1-en-1-yl)phenyl)acetamide] | 69% |  |  |
|  | > 100 µM | > 100 µM | > 100 µM | > 100 µM | 12 ± 1 µM | 20 to 60% | C#Cc1ccc(NC(=O)Cc2ccc(/C=C/C(=O)c3nccn3C)cc2)cc1 [IPE-27, (E)-N-(4-Ethynylphenyl)-2-(4-(3-(1-methyl-1H-imidazol-2-yl)-3-oxoprop-1-en-1-yl)phenyl)acetamide] | 53.5% |  |  |
|  |  |  |  |  |  |  | Nc1ccccc1NC(=O)c1ccc(CNC(=O)OCc2cccnc2)cc1 [MS275, reference compound] |  | dramatically increased |  |
|  |  |  |  |  |  |  | O=C(CCCCCCC(=O)Nc1ccccc1)NO [SAHA, reference compound] |  | dramatically increased | cells in G2/M (HeLaM cells): 8.2%; subG1 population (HeLaM cells): 37%; spindle collapse [5]: did not produce the same aberrant spindle |
|  |  |  |  |  |  |  | CC(=O)O[C@H]1C(=O)[C@@]2(C)[C@H]([C@H](OC(=O)c3ccccc3)[C@]3(O)C[C@H](OC(=O)[C@H](O)[C@@H](NC(=O)c4ccccc4)c4ccccc4)C(C)=C1C3(C)C)[C@]1(OC(C)=O)CO[C@@H]1C[C@@H]2O [Taxol, reference compound] |  |  | Vmax of tubulin polymerization [6]: higher Vmax than DMSO |
